Measured values as given in ChEMBL document CHEMBL4371006, “Discovery of N-[4-(Quinolin-4-yloxy)phenyl]benzenesulfonamides as Novel AXL Kinase Inhibitors” (J Med Chem, 2018).
One block for each compound: values may come before it. Calls of active or inactive are those of the source. The calls are words filed in the database; no cut-off is given here.

Assays:
[1] = target: T1, Tyrosine-protein kinase CSK (Homo sapiens, UniProt P41240); assay: Inhibition of CSK (unknown origin) using fluorescently-labeled peptide as substrate at 10 uM by IMAP fluorescence polarization assay
[2] = target: Proto-oncogene tyrosine-protein kinase receptor Ret (Homo sapiens) (UniProt P07949); assay: Inhibition of RET (unknown origin) using fluorescence labeled peptide as substrate at 10 uM by IMAP assay
Method in brief: (§1)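 Kinase selectivity profiling, run by a contract lab, with the test compound at 10 µmol/L in triplicate. In the IMAP format, the kinase phosphorylates a fluorescently labelled substrate peptide in solution. A binding solution of trivalent metal-based nanoparticles is then added to capture the phosphopeptide, and the drop in rotational speed is read as fluorescence polarization. Results are given as percent inhibition of each kinase.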

[3] = target: Tyrosine-protein kinase SYK (Homo sapiens) (UniProt P43405); assay: Binding affinity to SYK (unknown origin) at 10 uM
[4] = target: Tyrosine-protein kinase SYK (Homo sapiens) (UniProt P43405); assay: Inhibition of SYK (unknown origin) using fluorescence labeled peptide as substrate at 10 uM by IMAP assay
Method in brief: as §1

[5] = target: Fibroblast growth factor receptor 3 (Homo sapiens) (UniProt P22607); assay: Inhibition of FGFR3 (unknown origin) using fluorescently-labeled peptide as substrate at 10 uM by IMAP fluorescence polarization assay
[6] = target: Serine/threonine-protein kinase B-raf (Homo sapiens) (UniProt P15056); assay: Binding affinity to BRAF (unknown origin) at 10 uM
[7] = target: T1, Tyrosine-protein kinase CSK; assay: Inhibition of CSK (unknown origin) using fluorescence labeled peptide as substrate at 10 uM by IMAP assay
Method in brief: (§2)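 IMAP fluorescence-polarization kinase assay at 10 µmol/L compound, run in triplicate by a contract lab. A fluorescently labeled substrate peptide is phosphorylated, then nanoparticles carrying trivalent metal bind the phosphopeptide and slow its rotation. Read-out is fluorescence polarization, expressed as percent inhibition.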

[8] = target: Tyrosine-protein kinase JAK3 (Homo sapiens) (UniProt P52333); assay: Inhibition of JAK3 (unknown origin) using fluorescence labeled peptide as substrate at 10 uM by IMAP assay
[9] = target: Fibroblast growth factor receptor 3 (Homo sapiens) (UniProt P22607); assay: Inhibition of FGFR3 (unknown origin) using fluorescence labeled peptide as substrate at 10 uM by IMAP assay
Method in brief: as §2

[10] = target: Serine/threonine-protein kinase B-raf (Homo sapiens) (UniProt P15056); assay: Inhibition of BRAF (unknown origin) at 10 uM by reporter probe displacement binding assay
[11] = target: 5-azacytidine-induced protein 2 (Homo sapiens, UniProt Q9H6S1); assay: Binding affinity to AZI2 in SILAC-labeled human MDA-MB-231 cells lysate by mass spectrometry based kinAffinity assay; format: subcellular
Method in brief: (§3)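 Chemical proteomics: MDA-MB-231 lysate bound to matrix of immobilized broad kinase inhibitors at several densities (BC50), then competed with increasing free compound (CC50); proteins quantified by mass spectrometry, Kd via Cheng-Prusoff. Two competition formats run in parallel to check equilibrium.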

[12] = target: TANK-binding kinase 1-binding protein 1 (Homo sapiens, UniProt A7MCY6); assay: Binding affinity to TBKBP1 in SILAC-labeled human MDA-MB-231 cells lysate by mass spectrometry based kinAffinity assay; format: subcellular
Method in brief: (§4)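 MDA-MB-231 lysate applied to KinAffinity matrix of immobilized broadband kinase inhibitors at graded densities to obtain BC50 per target. Competition then run with increasing free compound to give CC50; Kd derived by Cheng-Prusoff. Two competition experiments in parallel to check equilibrium, one with lysate pre-incubated with compound before adding matrix. Quantitation by mass spectrometry.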

[13] = target: Tyrosine-protein kinase Tec (Homo sapiens, UniProt P42680); assay: Binding affinity to TEC in SILAC-labeled human MDA-MB-231 cells lysate by mass spectrometry based kinAffinity assay; format: subcellular
Method in brief: as §4

[14] = target: Protein-tyrosine kinase 2-beta (Homo sapiens, UniProt Q14289); assay: Binding affinity to PYK2 in SILAC-labeled human MDA-MB-231 cells lysate by mass spectrometry based kinAffinity assay; format: subcellular
Method in brief: as §4

[15] = target: Dual specificity mitogen-activated protein kinase kinase 5 (Homo sapiens, UniProt Q13163); assay: Binding affinity to MAP2K5 in SILAC-labeled human MDA-MB-231 cells lysate by mass spectrometry based kinAffinity assay; format: subcellular
Method in brief: as §3

[16] = target: Serine/threonine-protein kinase SIK3 (Homo sapiens, UniProt Q9Y2K2); assay: Binding affinity to QSK in SILAC-labeled human MDA-MB-231 cells lysate by mass spectrometry based kinAffinity assay; format: subcellular
Method in brief: as §4

[17] = target: Serine/threonine-protein kinase TBK1 (Homo sapiens, UniProt Q9UHD2); assay: Binding affinity to TBK1 in SILAC-labeled human MDA-MB-231 cells lysate by mass spectrometry based kinAffinity assay; format: subcellular
Method in brief: as §4

TGF-beta receptor type-1 = TGF-beta receptor type-1 (Homo sapiens, UniProt P36897); assay: Binding affinity to TGFBR1 in SILAC-labeled human MDA-MB-231 cells lysate by mass spectrometry based kinAffinity assay; format: subcellular
Method in brief: as §4

[18] = Antitumor activity against AXL expressing mouse MXT cells allografted in mouse assessed as prolongation of survival time at 5 to 15 mg/kg, ip qd administered 21 consecutive days; format: functional; conditions: read-out: MED
Method in brief: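 MXT mammary tumour cells implanted subcutaneously and staged to about 125 mm3. Dosing then began: once daily ip for 21 consecutive days, at 5 or 15 mg/kg, alongside a vehicle group, with 7 animals per group. Survival in days was recorded for each animal and given as mean ± SD, and as T/C% against the vehicle group (vehicle = 100%).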

[19] = Toxicity in mouse allografted with AXL expressing mouse MXT cells assessed as weight loss at 15 mg/kg, ip qd administered 21 consecutive days; format: organism-based; conditions: in vivo
[20] = target: Cyclin-dependent kinase 17 (Homo sapiens, UniProt Q00537); assay: Binding affinity to PCTK2 in SILAC-labeled human MDA-MB-231 cells lysate by mass spectrometry based kinAffinity assay; format: subcellular
Method in brief: as §4

[21] = target: Mitogen-activated protein kinase kinase kinase 3 (Homo sapiens, UniProt Q99759); assay: Binding affinity to MAP3K3 in SILAC-labeled human MDA-MB-231 cells lysate by mass spectrometry based kinAffinity assay; format: subcellular
Method in brief: as §3

MDA-MB-231 = assay: Antitumor activity against human MDA-MB-231 cells xenografted in mouse assessed as tumor growth inhibition at 30 mg/kg, ip bid measured 3 times per week starting at day 12; format: functional, organism-based
Method in brief: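 Female SCID/Beige mice inoculated with 2 x 10^6 MDA-MB-231 cells in HBSS:Matrigel (1:1) into third mammary fat pad under ketamine/xylazine. Test agent 30 mg/kg ip twice daily (12 h apart) in PEG400/H2O 70:30, or paclitaxel 10 mg/kg iv three times weekly; 10 mice/group. Tumors measured three times weekly from day 12; lungs and lymph nodes excised, formalin-fixed, nodes H&E-scored (mean ± SEM).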

[22] = target: Mitogen-activated protein kinase kinase kinase kinase 4 (Homo sapiens, UniProt O95819); assay: Binding affinity to MAP4K4 in SILAC-labeled human MDA-MB-231 cells lysate by mass spectrometry based kinAffinity assay; format: subcellular
Method in brief: as §3

Sequence of Serine/threonine-protein kinase B-raf (Homo sapiens) (P15056 whole entry): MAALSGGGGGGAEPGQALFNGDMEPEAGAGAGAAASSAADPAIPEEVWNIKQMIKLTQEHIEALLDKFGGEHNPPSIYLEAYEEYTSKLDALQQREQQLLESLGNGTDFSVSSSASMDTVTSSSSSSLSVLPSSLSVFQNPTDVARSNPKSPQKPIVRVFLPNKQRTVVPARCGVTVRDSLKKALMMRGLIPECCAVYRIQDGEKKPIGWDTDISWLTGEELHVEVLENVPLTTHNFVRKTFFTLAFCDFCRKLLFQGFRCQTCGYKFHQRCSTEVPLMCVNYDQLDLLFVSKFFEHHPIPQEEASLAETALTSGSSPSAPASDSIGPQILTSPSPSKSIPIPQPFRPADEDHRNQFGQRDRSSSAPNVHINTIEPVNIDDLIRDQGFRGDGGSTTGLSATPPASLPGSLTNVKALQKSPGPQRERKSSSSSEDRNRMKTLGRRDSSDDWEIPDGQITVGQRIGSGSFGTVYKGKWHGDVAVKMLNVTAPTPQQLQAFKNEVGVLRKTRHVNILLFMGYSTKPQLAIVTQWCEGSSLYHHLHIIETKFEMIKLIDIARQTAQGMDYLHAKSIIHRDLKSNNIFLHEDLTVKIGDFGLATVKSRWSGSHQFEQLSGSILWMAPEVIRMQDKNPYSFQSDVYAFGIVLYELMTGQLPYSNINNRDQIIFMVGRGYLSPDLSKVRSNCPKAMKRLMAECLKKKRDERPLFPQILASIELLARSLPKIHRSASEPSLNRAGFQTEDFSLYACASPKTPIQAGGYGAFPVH
T1 sequence (P41240 2-450 limits assumed): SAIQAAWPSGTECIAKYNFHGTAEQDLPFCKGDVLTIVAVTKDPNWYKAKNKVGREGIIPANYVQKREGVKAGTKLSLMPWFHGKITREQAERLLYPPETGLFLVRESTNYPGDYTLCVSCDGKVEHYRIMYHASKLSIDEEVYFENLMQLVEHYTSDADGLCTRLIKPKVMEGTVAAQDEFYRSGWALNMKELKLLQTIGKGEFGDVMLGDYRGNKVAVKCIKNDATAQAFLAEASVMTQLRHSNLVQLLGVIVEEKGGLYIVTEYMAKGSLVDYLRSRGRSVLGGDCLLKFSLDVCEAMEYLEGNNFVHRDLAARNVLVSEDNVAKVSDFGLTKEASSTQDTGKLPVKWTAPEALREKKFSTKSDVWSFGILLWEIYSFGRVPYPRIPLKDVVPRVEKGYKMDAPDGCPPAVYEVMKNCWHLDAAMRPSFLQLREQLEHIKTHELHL
Sequence of Fibroblast growth factor receptor 3 (Homo sapiens) (P22607 23-806 limits assumed): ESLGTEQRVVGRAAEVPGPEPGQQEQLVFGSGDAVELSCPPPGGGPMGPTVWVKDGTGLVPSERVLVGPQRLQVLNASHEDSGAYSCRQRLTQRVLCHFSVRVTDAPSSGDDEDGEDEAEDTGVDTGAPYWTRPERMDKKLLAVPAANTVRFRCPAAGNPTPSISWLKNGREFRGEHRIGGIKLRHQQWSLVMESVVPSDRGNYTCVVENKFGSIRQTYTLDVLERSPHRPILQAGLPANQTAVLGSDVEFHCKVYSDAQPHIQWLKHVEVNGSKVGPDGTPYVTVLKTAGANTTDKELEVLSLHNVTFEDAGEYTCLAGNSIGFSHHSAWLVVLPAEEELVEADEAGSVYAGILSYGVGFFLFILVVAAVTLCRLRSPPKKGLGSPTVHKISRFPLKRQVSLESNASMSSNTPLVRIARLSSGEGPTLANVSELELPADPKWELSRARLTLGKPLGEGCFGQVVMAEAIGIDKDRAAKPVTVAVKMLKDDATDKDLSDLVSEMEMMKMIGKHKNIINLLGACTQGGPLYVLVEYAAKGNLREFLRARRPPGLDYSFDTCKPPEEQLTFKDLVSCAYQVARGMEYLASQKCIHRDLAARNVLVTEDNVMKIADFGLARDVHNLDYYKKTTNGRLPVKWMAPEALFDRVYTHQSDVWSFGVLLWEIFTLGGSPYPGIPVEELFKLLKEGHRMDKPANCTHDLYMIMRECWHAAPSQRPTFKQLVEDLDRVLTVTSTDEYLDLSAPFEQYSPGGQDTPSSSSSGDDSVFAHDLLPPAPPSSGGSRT
Sequence of Tyrosine-protein kinase JAK3 (Homo sapiens) (P52333 whole entry): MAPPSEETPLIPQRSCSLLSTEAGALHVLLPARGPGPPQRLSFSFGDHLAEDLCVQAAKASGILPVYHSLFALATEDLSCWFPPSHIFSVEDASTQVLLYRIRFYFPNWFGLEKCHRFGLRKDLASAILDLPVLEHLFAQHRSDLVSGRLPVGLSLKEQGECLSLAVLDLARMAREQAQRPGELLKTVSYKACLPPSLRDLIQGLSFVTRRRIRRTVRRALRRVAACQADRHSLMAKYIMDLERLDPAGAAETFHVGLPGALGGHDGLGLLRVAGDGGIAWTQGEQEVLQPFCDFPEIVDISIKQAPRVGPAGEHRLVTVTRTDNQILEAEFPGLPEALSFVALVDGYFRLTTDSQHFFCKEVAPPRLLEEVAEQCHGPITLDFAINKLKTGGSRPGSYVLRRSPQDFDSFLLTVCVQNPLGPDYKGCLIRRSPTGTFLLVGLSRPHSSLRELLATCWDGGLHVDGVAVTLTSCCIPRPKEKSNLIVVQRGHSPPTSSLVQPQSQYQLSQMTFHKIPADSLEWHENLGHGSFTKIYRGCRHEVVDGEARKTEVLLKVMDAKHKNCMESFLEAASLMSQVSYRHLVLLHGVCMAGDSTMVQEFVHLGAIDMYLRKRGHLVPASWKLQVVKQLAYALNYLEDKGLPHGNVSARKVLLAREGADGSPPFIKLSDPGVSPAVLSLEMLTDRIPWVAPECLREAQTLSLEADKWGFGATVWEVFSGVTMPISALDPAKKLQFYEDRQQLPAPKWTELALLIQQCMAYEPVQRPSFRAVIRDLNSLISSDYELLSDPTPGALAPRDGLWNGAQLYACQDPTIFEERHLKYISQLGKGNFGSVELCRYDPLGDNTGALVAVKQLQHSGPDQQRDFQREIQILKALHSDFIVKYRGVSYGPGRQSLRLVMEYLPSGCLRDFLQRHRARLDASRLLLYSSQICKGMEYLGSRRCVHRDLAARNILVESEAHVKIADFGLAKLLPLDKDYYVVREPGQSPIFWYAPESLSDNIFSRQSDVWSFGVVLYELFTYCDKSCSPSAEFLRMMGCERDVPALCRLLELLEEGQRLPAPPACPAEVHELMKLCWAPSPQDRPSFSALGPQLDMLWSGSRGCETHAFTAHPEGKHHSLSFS
Sequence of Serine/threonine-protein kinase SIK3 (Q9Y2K2 whole entry): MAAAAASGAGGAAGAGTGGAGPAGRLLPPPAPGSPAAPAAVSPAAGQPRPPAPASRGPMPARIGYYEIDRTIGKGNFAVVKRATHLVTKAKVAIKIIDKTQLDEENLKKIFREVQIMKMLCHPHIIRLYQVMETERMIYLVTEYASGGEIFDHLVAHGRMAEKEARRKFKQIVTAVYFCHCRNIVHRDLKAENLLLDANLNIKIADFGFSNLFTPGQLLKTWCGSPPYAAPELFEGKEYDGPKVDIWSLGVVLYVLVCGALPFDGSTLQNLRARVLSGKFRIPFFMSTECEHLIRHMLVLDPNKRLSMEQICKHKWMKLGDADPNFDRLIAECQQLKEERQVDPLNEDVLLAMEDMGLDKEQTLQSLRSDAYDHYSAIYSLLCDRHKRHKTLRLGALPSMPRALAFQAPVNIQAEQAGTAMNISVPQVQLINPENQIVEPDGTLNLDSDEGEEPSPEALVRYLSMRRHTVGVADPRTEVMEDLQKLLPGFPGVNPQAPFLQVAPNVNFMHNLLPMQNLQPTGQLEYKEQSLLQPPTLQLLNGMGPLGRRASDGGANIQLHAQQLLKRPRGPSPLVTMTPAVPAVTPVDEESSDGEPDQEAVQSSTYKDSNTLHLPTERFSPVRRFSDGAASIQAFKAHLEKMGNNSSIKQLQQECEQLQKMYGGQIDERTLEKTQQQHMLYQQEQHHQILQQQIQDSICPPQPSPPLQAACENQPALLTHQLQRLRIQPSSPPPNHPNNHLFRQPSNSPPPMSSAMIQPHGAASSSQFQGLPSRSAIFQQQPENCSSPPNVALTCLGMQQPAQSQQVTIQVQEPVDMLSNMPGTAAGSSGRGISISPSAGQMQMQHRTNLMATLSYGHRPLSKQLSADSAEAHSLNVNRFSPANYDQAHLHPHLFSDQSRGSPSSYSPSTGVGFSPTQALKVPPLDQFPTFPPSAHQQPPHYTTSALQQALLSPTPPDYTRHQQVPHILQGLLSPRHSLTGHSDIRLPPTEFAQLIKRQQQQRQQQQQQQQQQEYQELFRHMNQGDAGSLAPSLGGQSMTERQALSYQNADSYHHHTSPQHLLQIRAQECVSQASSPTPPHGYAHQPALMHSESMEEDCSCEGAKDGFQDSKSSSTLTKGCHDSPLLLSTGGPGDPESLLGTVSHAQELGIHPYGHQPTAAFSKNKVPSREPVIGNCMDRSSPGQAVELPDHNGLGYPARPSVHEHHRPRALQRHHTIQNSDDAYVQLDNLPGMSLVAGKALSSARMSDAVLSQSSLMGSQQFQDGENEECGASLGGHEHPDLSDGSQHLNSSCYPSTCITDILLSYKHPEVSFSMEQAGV
Sequence of Cyclin-dependent kinase 17 (Q00537 whole entry): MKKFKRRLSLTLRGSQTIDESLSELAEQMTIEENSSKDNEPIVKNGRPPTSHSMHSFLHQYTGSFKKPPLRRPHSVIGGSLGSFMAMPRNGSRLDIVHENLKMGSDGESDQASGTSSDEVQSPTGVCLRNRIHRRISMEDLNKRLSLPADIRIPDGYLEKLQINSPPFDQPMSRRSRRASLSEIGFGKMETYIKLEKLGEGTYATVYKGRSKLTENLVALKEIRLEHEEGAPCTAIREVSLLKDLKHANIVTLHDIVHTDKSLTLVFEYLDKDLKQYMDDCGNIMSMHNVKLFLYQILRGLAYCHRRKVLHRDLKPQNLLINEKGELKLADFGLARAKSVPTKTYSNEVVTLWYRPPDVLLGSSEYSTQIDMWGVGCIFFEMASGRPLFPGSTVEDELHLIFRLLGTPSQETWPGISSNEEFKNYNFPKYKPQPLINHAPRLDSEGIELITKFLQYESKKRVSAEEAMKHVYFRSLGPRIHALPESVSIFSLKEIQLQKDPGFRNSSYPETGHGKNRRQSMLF

inhibition [1]: Active | inhibition [2]: Active | inhibition [3]: Active | inhibition [4]: Active | inhibition [5]: Active | inhibition [6]: Active | inhibition [7]: Active | inhibition [8]: Active | inhibition [9]: Active | inhibition [10]: Active
Structure (SMILES): COc1cc2c(Oc3ccc(NS(=O)(=O)c4ccccc4C(F)(F)F)cc3F)ccnc2cc1OCCCN1CCN(C)CC1

Kd(free) [11]: 2.982 µM | Kd(free) [12]: 2.09 µM | Kd(free) [13]: > 3.674 µM | Kd(free) [14]: 6.928 µM | Kd(free) [15]: 0.539 µM | Kd(free) [16]: 7.63 µM | Kd(free) [17]: 3.273 µM | Kd(free) (TGF-beta receptor type-1): 0.205 µM
Structure (SMILES): COc1cc2c(Oc3ccc(NS(=O)(=O)c4c(F)cccc4F)cc3F)ccnc2cc1OCCCN1CCN(C)CC1

Structure (SMILES): COc1cc2c(Oc3ccc(NS(=O)(=O)c4cc(F)ccc4F)cc3F)ccnc2cc1OCCCN1CCCC(C)C1 (centres undefined)
minimal effective dose [18]: 5 mg/kg | Activity [19]: Non-Toxic

Kd(free) [20]: > 7.651 µM | Kd(free) [21]: 3.133 µM | Kd(free) [22]: 3.75 µM
Structure (SMILES): COc1cc2c(Oc3ccc(NS(=O)(=O)c4cc(F)ccc4F)cc3F)ccnc2cc1OCCCN1CCN(C)CC1
TGI (MDA-MB-231): Active
